Assay outcomes as filed in PubChem BioAssay.
This is a sample that favours compounds with a hit; in the whole collection about 2.6% have one here.
PRMT1 inh: PRMT1 methyltransferase inhibitors, primary screen, biochemical, fluorescence polarization. Protein arginine N-methyltransferase 1 (Homo sapiens), Q99873. recombinant PRMT1, activity-based probe fluorescence polarization. inhibition, % at 2.79 µM. hit rate 1.3% among 370,000;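 active means inhibition above about 21% made by adding two undisclosed values, limit read from the data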
TCR CD3 inh: inhibitors of human TCR-CD3 interaction, primary screen, biochemical, fluorescence, TAMRA-labeled TCR probe. T-cell receptor (TCR). inhibition, % at 9.4 µM. hit rate 0.37% among 360,000. AID 651800, 2012; in the data active means inhibition above about 19%;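 further: recombinant mutant TCR 2C K166C tagged with TAMRA read by polarization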
HTRA1 inh: HTRA1 serine protease inhibitors, primary screen, biochemical, fluorescence polarization, HTS. inhibition, % at 5.96 µM. hit rate 0.5% among 340,000. AID 504803, 2011. Q92743. recombinant HTRA1, FP-rhodamine activity-based probe; in the data active means inhibition above about 36%
SIAE inh: human SIAE inhibitors, primary screen, biochemical, fluorescence polarization, FP-Rh probe, 1536-well HTS; hit rate 0.69% among 370,000; inhibition, % at 9.66 µM; SIAE FP-Rh probe binding; Sialate O-acetylesterase (Homo sapiens), Q9HAT2; AID 1053197, 2014;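 active means inhibition above a cutoff: mean of compounds within the control limits plus 3 SD of those, cut at about 17% in these data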
Target sequence (Q9HAT2 whole entry, looked up): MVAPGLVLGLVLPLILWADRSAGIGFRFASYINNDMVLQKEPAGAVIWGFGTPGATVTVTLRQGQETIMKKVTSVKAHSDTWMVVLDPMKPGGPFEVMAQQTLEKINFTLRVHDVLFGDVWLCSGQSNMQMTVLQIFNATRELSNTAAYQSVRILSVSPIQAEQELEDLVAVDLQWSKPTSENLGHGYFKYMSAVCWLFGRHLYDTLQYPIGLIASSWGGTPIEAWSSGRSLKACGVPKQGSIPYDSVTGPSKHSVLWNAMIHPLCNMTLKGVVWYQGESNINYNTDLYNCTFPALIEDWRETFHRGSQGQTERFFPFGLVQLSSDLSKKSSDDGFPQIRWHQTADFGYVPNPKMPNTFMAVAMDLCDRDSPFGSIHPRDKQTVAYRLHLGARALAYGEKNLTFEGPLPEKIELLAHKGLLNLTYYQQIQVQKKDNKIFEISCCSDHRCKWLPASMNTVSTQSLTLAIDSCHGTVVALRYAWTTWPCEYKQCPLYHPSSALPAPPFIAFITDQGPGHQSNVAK
ABHD4 inh: ABHD4 inhibitors, primary screen, biochemical, fluorescence polarization, mouse | (Lyso)-N-acylphosphatidylethanolamine lipase (Mus musculus), Q8VD66 | purified mABHD4, FP-Rh probe fluorescence polarization | inhibition, % at 8.92 µM | hit rate 0.54% among 370,000 | AID 720543, 2013;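 active means inhibition exceeding the mean over every tested compound plus 3 SD, cut at about 30% in these data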
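System: mouse ABHD4 enzyme, wild type / Medium: HEPES pH 7.0, NaCl, Pluronic buffer / Reagent: FP-Rh activity-based fluorescent probe / Control set: S159A mutant high control, sample median low control / Detection: fluorescence polarization with parallel and perpendicular emission, 525/598 nm / Schedule: 45 min + 60 min at 25 °C / Compound dosing: 8.92 µM, single dose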
Of the large screens only hits and unclear results are named; the others gave an inactive call; ! = not active in a repeat.

Cc1cc2nc(NCCCO)n(CC(=O)c3cc(C(C)(C)C)c(O)c(C(C)(C)C)c3)c2cc1C	none
C=CCN(CC=C)C(=S)Nc1ccc2nsnc2c1	PRMT1 inh 28.1
Cc1cnc(NC(=O)CSc2nnc(COc3ccccc3)o2)s1	PRMT1 inh 24.2
O=C(NCc1ccco1)c1cccc2c1C(=O)c1ccc(N3CCCC3)cc1S2(=O)=O	PRMT1 inh 37
O=C(Nc1ccc2c(c1)OCO2)NC1(C(F)(F)F)Oc2ccccc2O1	PRMT1 inh 21.9
CC(C)C(NC(=O)c1ccc(C(C)(C)C)cc1)C(=O)NCC1(N(C)C)CCCCC1 (stereo unspecified)	none
N#CC1(C#N)COC23CCCCC2C1(C#N)C(=N)O3 (stereo unspecified)	PRMT1 inh 22
CCCCc1nc(SCC(=O)Nc2cccc(Cl)c2)n[nH]1	none
CCOc1ccc2c(O)csc2c1	PRMT1 inh 41
CCC(C)(C)n1nnnc1C(c1cc2cc(C)ccc2[nH]c1=O)N1CCCC1 (stereo unspecified)	PRMT1 inh 22
CCOc1ccc(N2C(=O)CC(SCCN)C2=O)cc1 (stereo unspecified)	PRMT1 inh 22
COc1cc2c(cc1OC)CN(C(=O)Cc1c(F)cccc1Cl)CC2	none
COc1ccccc1CNC(=O)COC(=O)c1cc(C)nc2ccccc12	none
CCOC(=O)[C@]12CCC=C1N(Cc1ccccc1)C(=O)[C@H](CC(=O)NCc1ccc(C)o1)C2	PRMT1 inh 23.0 (no result: HTRA1 inh)
CCCNC(=O)C(Cc1ccc(C(F)(F)F)cc1)NC(=O)c1ccc(C#N)cc1 (stereo unspecified)	none
N#CC1=C(N)Oc2ccc3ccccc3c2C1c1cccnc1 (stereo unspecified)	none
COCc1ccc(C(=O)NC2CCCN(Cc3ccccc3F)C2)o1 (stereo unspecified)	none
COc1ccccc1NC(=O)C(=O)NNS(=O)(=O)c1ccc2ccccc2c1	none
C/C(=N\Nc1ccc(S(=O)(=O)Nc2ccc(Cl)cc2)cc1[N+](=O)[O-])c1ccc(N2CCOCC2)cc1	SIAE inh 24
COCC(=O)Nc1ccc(C)c(Cl)c1	none
Cc1ccc(NC(=O)c2nc(S(=O)(=O)Cc3ccccc3C)ncc2Cl)cc1C	PRMT1 inh 35
Cc1ccc(-c2nc3ccc(C(=O)O)cc3nc2-c2ccc(C)cc2)cc1	none
CCOC(=O)C1CCCN(C(=O)c2ccc(-c3ccc([N+](=O)[O-])cc3)o2)C1 (stereo unspecified)	PRMT1 inh 23.9
CCOC(=O)[C@]12CCC=C1N(Cc1ccco1)C(=O)[C@H](CC(=O)NCc1ccc(C)o1)C2	none (no result: HTRA1 inh)
Cc1ccc(CN2CCC(n3nccc3NC(=O)c3ccccc3C)CC2)o1	none
COC(=O)c1cc2c(c3c4ccccc4n(S(=O)(=O)c4cccc(C)c4)c13)C(=O)N(Cc1ccccc1OC)C2	none (no result: HTRA1 inh)
Cc1ccc(C(=O)CN(CCCC(N)=O)S(=O)(=O)c2ccc([N+](=O)[O-])cc2)cc1	none
Cc1ccc(CNc2nc(C)cs2)cc1	none
Cc1cc(Cn2nc(-c3ccccc3)cc2C(=O)NCc2cccc(Br)c2)on1	none
CC(=O)N1CC[n+]2c(-c3ccc(Cl)cc3)csc21	PRMT1 inh 78.4
COc1ccc(CCNC(=O)c2ccc(CS(=O)Cc3ccc(Cl)cc3)o2)cc1OC (stereo unspecified)	none
Nc1c2c(nc3ccc(Br)cc13)N(c1ccccc1)CC2	PRMT1 inh 23.4
Cc1ccc2nc(SCC(=O)Nc3ccc4[nH]c(=O)[nH]c4c3)[nH]c2c1	none
Cc1cc(C)cc(Nc2nc(-c3ccc(S(=O)(=O)N4CCCC4)cc3)cs2)c1	SIAE inh 22
CC(C)N(Cc1ccccc1)C(=O)CCS(=O)(=O)c1ccc2c(c1)oc(=O)n2C	PRMT1 inh 22
COc1ccc(CC(C)NCC(O)c2ccc(O)c(NC=O)c2)cc1 (stereo unspecified)	TCR CD3 inh 27!
Cc1ccc(-c2[nH]c(-c3ccc(C(=O)O)cc3)nc2-c2ccccc2)cc1	none
Cc1ccc(-c2c(C(=O)Nc3ccccc3C)c(C)[nH]c(=S)c2C#N)o1	PRMT1 inh 34 (no result: HTRA1 inh)
Cc1cc(C)n2nc(SC(C)C(=O)N(C)C3CCCCC3)nc2n1 (stereo unspecified)	none
